ChEMBL document CHEMBL1955747, “Maximizing lipophilic efficiency: the use of Free-Wilson analysis in the design of inhibitors of acetyl-CoA carboxylase” (J Med Chem, 2012)
Values after ≈ are worked out from the molar mass of the structure shown.

Key:
[1] = Aqueous solubility at pH 7.4; format: physicochemical; settings: buffer
[2] = Intrinsic clearance in human liver microsomes; format: ADME, Microsome; settings: read-out: CLH
Acetyl-CoA carboxylase 2 = Acetyl-CoA carboxylase 2 (Homo sapiens, UniProt O00763); assay: Inhibition of human Acetyl-CoA carboxylase 2 expressed in CHO cells after 1 hr by fluorescence assay; format: cell-based
Acetyl-CoA carboxylase 2, sequence (O00763 whole entry): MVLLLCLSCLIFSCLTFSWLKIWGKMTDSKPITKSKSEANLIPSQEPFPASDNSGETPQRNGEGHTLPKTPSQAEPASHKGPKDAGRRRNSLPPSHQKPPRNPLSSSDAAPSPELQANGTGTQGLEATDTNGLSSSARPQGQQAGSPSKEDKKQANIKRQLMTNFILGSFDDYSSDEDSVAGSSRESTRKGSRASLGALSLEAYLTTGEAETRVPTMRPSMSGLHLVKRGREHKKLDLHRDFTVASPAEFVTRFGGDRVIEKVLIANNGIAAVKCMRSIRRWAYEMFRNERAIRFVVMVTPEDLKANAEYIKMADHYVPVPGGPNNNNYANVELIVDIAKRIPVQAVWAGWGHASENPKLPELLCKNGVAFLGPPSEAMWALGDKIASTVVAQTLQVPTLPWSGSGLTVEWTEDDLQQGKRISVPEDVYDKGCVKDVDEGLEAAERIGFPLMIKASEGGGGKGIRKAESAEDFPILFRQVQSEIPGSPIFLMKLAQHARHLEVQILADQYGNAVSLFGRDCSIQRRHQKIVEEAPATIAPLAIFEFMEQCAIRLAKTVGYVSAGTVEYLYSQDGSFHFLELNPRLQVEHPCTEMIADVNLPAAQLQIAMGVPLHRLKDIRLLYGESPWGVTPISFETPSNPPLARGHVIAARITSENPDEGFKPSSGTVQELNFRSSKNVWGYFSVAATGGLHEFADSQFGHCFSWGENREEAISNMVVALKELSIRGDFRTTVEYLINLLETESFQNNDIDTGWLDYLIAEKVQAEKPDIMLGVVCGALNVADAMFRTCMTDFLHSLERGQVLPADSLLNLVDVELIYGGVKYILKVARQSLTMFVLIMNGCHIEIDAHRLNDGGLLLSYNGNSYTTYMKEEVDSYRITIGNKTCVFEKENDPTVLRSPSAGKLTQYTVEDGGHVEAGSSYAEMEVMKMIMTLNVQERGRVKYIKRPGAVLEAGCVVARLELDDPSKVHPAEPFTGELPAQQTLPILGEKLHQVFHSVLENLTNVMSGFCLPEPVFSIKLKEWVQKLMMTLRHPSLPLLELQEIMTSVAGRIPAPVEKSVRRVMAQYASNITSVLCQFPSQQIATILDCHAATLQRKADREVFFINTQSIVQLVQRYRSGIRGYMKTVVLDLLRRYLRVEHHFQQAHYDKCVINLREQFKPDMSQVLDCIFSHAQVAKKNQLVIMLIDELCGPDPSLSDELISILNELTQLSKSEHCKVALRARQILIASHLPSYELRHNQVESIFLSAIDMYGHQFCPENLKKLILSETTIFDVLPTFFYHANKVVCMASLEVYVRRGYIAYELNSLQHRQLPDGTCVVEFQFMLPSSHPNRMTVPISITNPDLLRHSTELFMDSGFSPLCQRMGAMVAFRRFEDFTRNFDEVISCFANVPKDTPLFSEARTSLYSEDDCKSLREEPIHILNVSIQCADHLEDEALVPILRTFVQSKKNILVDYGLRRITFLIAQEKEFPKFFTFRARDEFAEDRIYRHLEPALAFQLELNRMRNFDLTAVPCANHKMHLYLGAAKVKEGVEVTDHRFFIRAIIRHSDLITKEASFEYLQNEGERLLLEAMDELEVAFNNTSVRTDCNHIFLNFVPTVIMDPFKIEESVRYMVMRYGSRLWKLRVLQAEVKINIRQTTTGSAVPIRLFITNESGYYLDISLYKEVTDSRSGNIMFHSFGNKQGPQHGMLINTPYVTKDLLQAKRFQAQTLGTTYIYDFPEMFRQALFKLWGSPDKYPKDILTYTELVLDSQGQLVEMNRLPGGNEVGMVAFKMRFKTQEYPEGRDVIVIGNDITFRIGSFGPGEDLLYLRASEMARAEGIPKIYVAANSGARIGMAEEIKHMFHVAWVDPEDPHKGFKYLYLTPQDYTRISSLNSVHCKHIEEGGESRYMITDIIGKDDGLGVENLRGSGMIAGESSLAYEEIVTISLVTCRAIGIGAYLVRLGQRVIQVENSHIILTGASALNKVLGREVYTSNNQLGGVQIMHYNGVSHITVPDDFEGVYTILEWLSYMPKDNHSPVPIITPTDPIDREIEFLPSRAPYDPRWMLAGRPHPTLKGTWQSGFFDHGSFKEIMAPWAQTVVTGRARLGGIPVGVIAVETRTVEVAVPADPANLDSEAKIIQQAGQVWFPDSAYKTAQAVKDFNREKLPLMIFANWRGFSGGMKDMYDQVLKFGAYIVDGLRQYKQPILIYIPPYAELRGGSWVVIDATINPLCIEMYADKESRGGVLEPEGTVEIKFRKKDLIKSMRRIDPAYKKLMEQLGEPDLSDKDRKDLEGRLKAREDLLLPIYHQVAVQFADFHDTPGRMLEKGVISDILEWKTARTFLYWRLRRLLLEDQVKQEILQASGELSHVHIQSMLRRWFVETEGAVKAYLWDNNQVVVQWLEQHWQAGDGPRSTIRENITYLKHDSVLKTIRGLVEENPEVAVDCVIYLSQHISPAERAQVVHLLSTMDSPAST

Acetyl-CoA carboxylase 1 = Acetyl-CoA carboxylase 1 (Rattus norvegicus, UniProt P11497); assay: Inhibition of rat liver Acetyl-CoA carboxylase 1 using acetyl-CoA as substrate preincubated for 10 mins prior substrate addition measured after 20 mins by luminescence counting
How it was run: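 Each IC50 comes from single-point inhibition data run in triplicate. The reported value is the arithmetic mean of at least three independent replicates ± SEM.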

Rattus norvegicus [3] = assay: Antidiabetic activity in Sprague-Dawley rat assessed as inhibition of malonyl-CoA production in quadriceps at 50 mg/kg, po after 2 hrs by LC-MS analysis; format: functional
[4] = Plasma clearance in po dosed Sprague-Dawley rat; format: ADME, organism-based
[5] = Aqueous solubility at pH 6.5; format: physicochemical; settings: buffer
[6] = Fraction unbound in Sprague-Dawley rat plasma; format: ADME, cell-free
Rattus norvegicus [7] = assay: Volume of distribution at steady state in po dosed Sprague-Dawley rat; format: ADME, organism-based; settings: in vivo
[8] = Half life in po dosed Sprague-Dawley rat; format: ADME, organism-based; settings: in vivo
[9] = Permeability across dog RRCK cells; format: ADME, cell-based, Canis lupus familiaris, MDCKII-LE; settings: MDCK, read-out: permeability
Rattus norvegicus [10] = assay: Antidiabetic activity in Sprague-Dawley rat assessed as inhibition of malonyl-CoA production in liver at 50 mg/kg, po after 2 hrs by LC-MS analysis; format: functional
Rattus norvegicus [11] = assay: Antidiabetic activity in po dosed Sprague-Dawley rat assessed as inhibition of malonyl-CoA production in quadriceps after 2 hrs by LC-MS analysis; format: functional
[12] = Oral bioavailability in Sprague-Dawley rat; format: ADME, organism-based; settings: in vivo
Rattus norvegicus [13] = assay: Antidiabetic activity in po dosed Sprague-Dawley rat assessed as inhibition of malonyl-CoA production in liver after 2 hrs by LC-MS analysis; format: functional

Cc1cc2c(cc1C)C(=O)CC1(CCN(C(=O)c3cc(C)c4[nH]ncc4c3)CC1)O2
solubility [1]: 19 µM (≈ 7.67 µg/mL) | CLint scaled [2]: 4.08 L/h/kg

Cc1cc(C(=O)N2CCC3(CC2)CC(=O)c2nn(C4CCCCC4)cc2O3)cc2cn[nH]c12
IC50 (Acetyl-CoA carboxylase 2): 0.063 µM | IC50 (Acetyl-CoA carboxylase 1): 0.046 µM

Cn1ncc2ccc(C(=O)N3CCC4(CC3)CC(=O)c3nn(C(C)(C)C)cc3O4)cc21
IC50 (Acetyl-CoA carboxylase 2): 0.021 µM | IC50 (Acetyl-CoA carboxylase 1): 0.013 µM | CLint scaled [2]: 0.786 L/h/kg

CC(C)(C)n1cc2c(n1)C(=O)CC1(CCN(C(=O)c3ccc4nc[nH]c4c3)CC1)O2
Imax (Rattus norvegicus [3]): 75% | CL/F [4]: 1.56 L/h/kg | solubility [5]: 300 µM (≈ 122 µg/mL) | fraction unbound [6]: 0.55 | Vdss (Rattus norvegicus [7]): 2.3 L/kg | half-life [8]: 4.2 h | Papp [9]: 109 nm/s | Imax (Rattus norvegicus [10]): 78% | IC50 (Acetyl-CoA carboxylase 1): 0.017 µM | ED50 (Rattus norvegicus [11]): 2.6 mg/kg | bioavailability [12]: 50% | ED50 (Rattus norvegicus [13]): 1.6 mg/kg | CLint scaled [2]: < 0.48 L/h/kg

Cc1cc(C(=O)N2CCC3(CC2)CC(=O)c2nn(C)cc2O3)cc2cn[nH]c12
IC50 (Acetyl-CoA carboxylase 2): 0.65 µM | IC50 (Acetyl-CoA carboxylase 1): 0.37 µM

Cc1cc(C(=O)N2CCC3(CC2)CC(=O)c2nn(C)c(C)c2O3)cc2cn[nH]c12
IC50 (Acetyl-CoA carboxylase 2): 0.47 µM | IC50 (Acetyl-CoA carboxylase 1): 0.28 µM

CCn1cc2c(n1)C(=O)CC1(CCN(C(=O)c3cc(C)c4[nH]ncc4c3)CC1)O2
IC50 (Acetyl-CoA carboxylase 2): 0.063 µM | IC50 (Acetyl-CoA carboxylase 1): 0.062 µM

CCn1nc2c(c1C)OC1(CCN(C(=O)c3cc(C)c4[nH]ncc4c3)CC1)CC2=O
IC50 (Acetyl-CoA carboxylase 2): 0.037 µM

CCCn1cc2c(n1)C(=O)CC1(CCN(C(=O)c3cc(C)c4[nH]ncc4c3)CC1)O2
IC50 (Acetyl-CoA carboxylase 2): 0.045 µM

Cc1cc(C(=O)N2CCC3(CC2)CC(=O)c2nn(C(C)C)cc2O3)cc2cn[nH]c12
IC50 (Acetyl-CoA carboxylase 2): 0.023 µM

Cc1cc(C(=O)N2CCC3(CC2)CC(=O)c2nn(Cc4ccccc4)cc2O3)cc2cn[nH]c12
IC50 (Acetyl-CoA carboxylase 1): 0.26 µM

Cc1cc(C(=O)N2CCC3(CC2)CC(=O)c2nn(C4CCC4)cc2O3)cc2cn[nH]c12
IC50 (Acetyl-CoA carboxylase 2): 0.014 µM

Cc1cc(C(=O)N2CCC3(CC2)CC(=O)c2nn(C4CCCC4)cc2O3)cc2cn[nH]c12
IC50 (Acetyl-CoA carboxylase 2): 0.0094 µM

Cc1cc(C(=O)N2CCC3(CC2)CC(=O)c2nn(C(C)(C)C)cc2O3)cc2cn[nH]c12
IC50 (Acetyl-CoA carboxylase 2): 0.0069 µM | IC50 (Acetyl-CoA carboxylase 1): 0.007 µM

CCn1nc2c(c1C)OC1(CCN(C(=O)c3ccc4[nH]nc(C)c4c3)CC1)CC2=O
IC50 (Acetyl-CoA carboxylase 2): 0.042 µM | IC50 (Acetyl-CoA carboxylase 1): 0.029 µM

CCn1nc2c(c1C)OC1(CCN(C(=O)c3cc(C)c4[nH]nc(C)c4c3)CC1)CC2=O
IC50 (Acetyl-CoA carboxylase 2): 0.013 µM | IC50 (Acetyl-CoA carboxylase 1): 0.012 µM

CCc1n[nH]c2ccc(C(=O)N3CCC4(CC3)CC(=O)c3nn(CC)c(C)c3O4)cc12
IC50 (Acetyl-CoA carboxylase 1): 0.036 µM

CCc1cc(C(=O)N2CCC3(CC2)CC(=O)c2nn(CC)c(C)c2O3)cc2cn[nH]c12
IC50 (Acetyl-CoA carboxylase 2): 0.037 µM | IC50 (Acetyl-CoA carboxylase 1): 0.031 µM

CCOc1cc(C(=O)N2CCC3(CC2)CC(=O)c2nn(CC)c(C)c2O3)cc2c(C)n[nH]c12
IC50 (Acetyl-CoA carboxylase 1): 0.0115 µM

CCn1nc2c(c1C)OC1(CCN(C(=O)c3ccc4[nH]ncc4c3)CC1)CC2=O
IC50 (Acetyl-CoA carboxylase 2): 0.092 µM | IC50 (Acetyl-CoA carboxylase 1): 0.1 µM

CCn1nc2c(c1C)OC1(CCN(C(=O)c3cc(C)c4nc[nH]c4c3)CC1)CC2=O
IC50 (Acetyl-CoA carboxylase 2): 0.08 µM | IC50 (Acetyl-CoA carboxylase 1): 0.049 µM

CCn1nc2c(c1C)OC1(CCN(C(=O)c3cc(C)c4nc(C)[nH]c4c3)CC1)CC2=O
IC50 (Acetyl-CoA carboxylase 2): 0.056 µM | IC50 (Acetyl-CoA carboxylase 1): 0.034 µM

Cc1n[nH]c2c(C)cc(C(=O)N3CCC4(CC3)CC(=O)c3nn(C(C)C)cc3O4)cc12
IC50 (Acetyl-CoA carboxylase 2): 0.014 µM | IC50 (Acetyl-CoA carboxylase 1): 0.012 µM | CLint scaled [2]: < 0.48 L/h/kg

Cc1n[nH]c2c(C)cc(C(=O)N3CCC4(CC3)CC(=O)c3nn(C5CCOC5)c(C)c3O4)cc12 (configuration not stated)
CLint scaled [2]: 1.39 L/h/kg

Cc1cc(C(=O)N2CCC3(CC2)CC(=O)c2nn(C(C)(C)C)cc2O3)cc2[nH]cnc12
IC50 (Acetyl-CoA carboxylase 2): 0.0074 µM | IC50 (Acetyl-CoA carboxylase 1): 0.0096 µM | CLint scaled [2]: 0.744 L/h/kg

Cc1nc2c(C)cc(C(=O)N3CCC4(CC3)CC(=O)c3nn(C(C)(C)C)cc3O4)cc2[nH]1
IC50 (Acetyl-CoA carboxylase 2): 0.0066 µM | CLint scaled [2]: 0.906 L/h/kg
